Data as given in ChEMBL document CHEMBL1149718, “Antibacterial activity of crinitol and its potentiation” (1992).
Converted amounts (≈) assume the structure as drawn. The source made the active and inactive calls. The calls are words filed in the database; no cut-off is given here.

Assays:
Staphylococcus aureus [1] = assay: Antibacterial activity against Staphylococcus aureus ATCC 12598 up to 800 ug/ml after 2 days by broth dilution method; format: functional, organism-based
In short: (§1)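 Broth dilution in 0.8% nutrient broth, 0.5% yeast extract and 0.1% glucose. Compound in DMF, diluted twofold, 1% DMF final, highest 800 µg/ml. Inoculum was a 2-day-old culture, reactivated at 30° with shaking (B. subtilis), at 30° stationary (Br. ammoniagenes) or at 37° stationary (others). Stationary incubation 2 days; growth by OD at 660 nm; MIC = lowest concentration with no growth.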

Bacillus subtilis [2] = assay: Antibacterial activity against Bacillus subtilis ATCC 9372 up to 800 ug/ml after 2 days by broth dilution method; format: functional, organism-based; in short: as §1
[3] = test system: Corynebacterium ammoniagenes; assay: Antibacterial activity against Brevibacterium ammoniagenes ATCC 6872 up to 800 ug/ml after 2 days by broth dilution method; format: functional, organism-based; in short: as §1
Cutibacterium acnes [4] = assay: Antibacterial activity against Propionibacterium acnes ATCC 11827 up to 800 ug/ml after 2 days by broth dilution method; format: functional, organism-based; in short: as §1
Streptococcus mutans [5] = assay: Antibacterial activity against Streptococcus mutans ATCC 25175 up to 800 ug/ml after 2 days by broth dilution method; format: functional, organism-based
In short: (§2)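 Twofold broth dilution in 3.7% brain heart infusion broth. Sample dissolved in DMF, 1% DMF final, top concentration 800 µg/ml. Inoculated with 2-day-old culture reactivated in stationary culture at 37°. Stationary incubation for 2 days, turbidity read at 660 nm; MIC taken as lowest concentration showing no growth.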

Cutibacterium acnes [6] = assay: Ratio of MIC for Propionibacterium acnes ATCC 11827 to MIC for Propionibacterium acnes ATCC 11827 in presence of 0.5 MIC of butylated hydroxyanisole; format: functional
Bacillus subtilis [7] = assay: Antibacterial activity against Bacillus subtilis ATCC 9372 after 2 days by broth dilution method in presence of 0.5 MIC of butylated hydroxyanisole; format: functional; settings: ATCC 9372, 48 h
In short: (§3)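 Checkerboard: twofold dilutions of crinitol crossed with twofold dilutions of the antioxidant (BHA or BHT). Medium was nutrient broth/yeast extract/glucose, or 3.7% brain heart infusion for S. mutans. DMF at 1% final, 2-day-old inoculum, stationary culture 2 days. Growth by OD 660 nm; MIC = lowest concentration without growth.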

[8] = test system: Corynebacterium ammoniagenes; assay: Antibacterial activity against Brevibacterium ammoniagenes ATCC 6872 after 2 days by broth dilution method in presence of 0.5 MIC of butylated hydroxyanisole; format: functional; settings: ATCC 6872, 48 h; in short: as §3
Staphylococcus aureus [9] = assay: Antibacterial activity against Staphylococcus aureus ATCC 12598 after 2 days by broth dilution method in presence of 0.5 MIC of butylated hydroxyanisole; format: functional; settings: ATCC 12598, 48 h; in short: as §3
Staphylococcus aureus [10] = assay: Antibacterial activity against Staphylococcus aureus ATCC 12598 after 2 days by broth dilution method in presence of 0.5 MIC of butylated hydroxytoluene; format: functional; settings: ATCC 12598, 48 h; in short: as §3
Cutibacterium acnes [11] = assay: Ratio of MIC for Propionibacterium acnes ATCC 11827 to MIC for Propionibacterium acnes ATCC 11827 in presence of 0.5 MIC of butylated hydroxytoluene; format: functional
[12] = test system: Corynebacterium ammoniagenes; assay: Ratio of MIC for Brevibacterium ammoniagenes ATCC 6872 to MIC for Brevibacterium ammoniagenes ATCC 6872 in presence of 0.5 MIC of butylated hydroxytoluene; format: functional
Cutibacterium acnes [13] = assay: Antibacterial activity against Propionibacterium acnes ATCC 11827 after 2 days by broth dilution method in presence of 0.5 MIC of butylated hydroxytoluene; format: functional; settings: ATCC 11827, 48 h; in short: as §3
[14] = test system: Corynebacterium ammoniagenes; assay: Antibacterial activity against Brevibacterium ammoniagenes ATCC 6872 after 2 days by broth dilution method in presence of 0.5 MIC of butylated hydroxytoluene; format: functional; settings: ATCC 6872, 48 h; in short: as §3
[15] = test system: Corynebacterium ammoniagenes; assay: Ratio of MIC for Brevibacterium ammoniagenes ATCC 6872 to MIC for Brevibacterium ammoniagenes ATCC 6872 in presence of 0.5 MIC of butylated hydroxyanisole; format: functional
[16] = test system: Corynebacterium ammoniagenes; assay: Antibacterial activity against Brevibacterium ammoniagenes ATCC 6872 after 2 days by broth dilution method; format: functional; settings: ATCC 6872, 48 h; in short: as §1
Streptococcus mutans [17] = assay: Antibacterial activity against Streptococcus mutans ATCC 25175 after 2 days by broth dilution method in presence of 0.5 MIC of butylated hydroxytoluene; format: functional; settings: ATCC 25175, 48 h; in short: as §3
Cutibacterium acnes [18] = assay: Antibacterial activity against Propionibacterium acnes ATCC 11827 after 2 days by broth dilution method in presence of 0.5 MIC of butylated hydroxyanisole; format: functional; settings: ATCC 11827, 48 h; in short: as §3
Cutibacterium acnes [19] = assay: Antibacterial activity against Propionibacterium acnes ATCC 11827 after 2 days by broth dilution method; format: functional; settings: ATCC 11827, 48 h; in short: as §1
Streptococcus mutans [20] = assay: Antibacterial activity against Streptococcus mutans ATCC 25175 after 2 days by broth dilution method; format: functional; settings: ATCC 25175, 48 h; in short: as §2
Bacillus subtilis [21] = assay: Ratio of MIC for Bacillus subtilis ATCC 9372 to MIC for Bacillus subtilis ATCC 9372 in presence of 0.5 MIC of butylated hydroxytoluene; format: functional
Streptococcus mutans [22] = assay: Ratio of MIC for Streptococcus mutans ATCC 25175 to MIC for Streptococcus mutans ATCC 25175 in presence of 0.5 MIC of butylated hydroxytoluene; format: functional
Bacillus subtilis [23] = assay: Antibacterial activity against Bacillus subtilis ATCC 9372 after 2 days by broth dilution method; format: functional; settings: ATCC 9372, 48 h; in short: as §1
Streptococcus mutans [24] = assay: Antibacterial activity against Streptococcus mutans ATCC 25175 after 2 days by broth dilution method in presence of 0.5 MIC of butylated hydroxyanisole; format: functional; settings: ATCC 25175, 48 h; in short: as §3
Bacillus subtilis [25] = assay: Antibacterial activity against Bacillus subtilis ATCC 9372 after 2 days by broth dilution method in presence of 0.5 MIC of butylated hydroxytoluene; format: functional; settings: ATCC 9372, 48 h; in short: as §3
Bacillus subtilis [26] = assay: Ratio of MIC for Bacillus subtilis ATCC 9372 to MIC for Bacillus subtilis ATCC 9372 in presence of 0.5 MIC of butylated hydroxyanisole; format: functional
Staphylococcus aureus [27] = assay: Antibacterial activity against Staphylococcus aureus ATCC 12598 after 2 days by broth dilution method; format: functional; settings: ATCC 12598, 48 h; in short: as §1
[28] = test system: Corynebacterium ammoniagenes; assay: Antibacterial activity against Brevibacterium ammoniagenes ATCC 6872 after 2 days by broth dilution method in presence of 0.5 MIC of crinitol; format: functional; settings: ATCC 6872, 48 h
Streptococcus mutans [29] = assay: Antibacterial activity against Streptococcus mutans ATCC 25175 after 2 days by broth dilution method in presence of 0.5 MIC of crinitol; format: functional; settings: ATCC 25175, 48 h
Staphylococcus aureus [30] = assay: Antibacterial activity against Staphylococcus aureus ATCC 12598 after 2 days by broth dilution method in presence of 0.5 MIC of crinitol; format: functional; settings: ATCC 12598, 48 h
Bacillus subtilis [31] = assay: Antibacterial activity against Bacillus subtilis ATCC 9372 after 2 days by broth dilution method in presence of 0.5 MIC of crinitol; format: functional; settings: ATCC 9372, 48 h
Streptococcus mutans [32] = assay: Ratio of MIC for Streptococcus mutans ATCC 25175 to MIC for Streptococcus mutans ATCC 25175 in presence of 0.5 MIC of crinitol; format: functional
Cutibacterium acnes [33] = assay: Antibacterial activity against Propionibacterium acnes ATCC 11827 after 2 days by broth dilution method in presence of 0.5 MIC of crinitol; format: functional; settings: ATCC 11827, 48 h

CC(C)=CCC/C(C)=C/C(=O)C/C(C)=C/CC/C(C)=C/CO
Activity (Staphylococcus aureus [1]): inactive | Activity (Bacillus subtilis [2]): inactive | Activity [3]: inactive | Activity (Cutibacterium acnes [4]): inactive | Activity (Streptococcus mutans [5]): inactive

CC(C)=CCC/C(C)=C/[C@H](O)C/C(C)=C/CC/C(C)=C/CO [CRINITOL]
Ratio (Cutibacterium acnes [6]): 4 | MIC (Bacillus subtilis [7]): 50 µg/mL | MIC [8]: 100 µg/mL | MIC (Staphylococcus aureus [9]): 400 µg/mL | MIC (Staphylococcus aureus [10]): 400 µg/mL | Ratio (Cutibacterium acnes [11]): 4 | Ratio [12]: 2 | MIC (Cutibacterium acnes [13]): 6.25 µg/mL | MIC [14]: 50 µg/mL | Ratio [15]: 1 | MIC [16]: 100 µg/mL (≈ 326 µM) | MIC (Streptococcus mutans [17]): 0.78 µg/mL | MIC (Cutibacterium acnes [18]): 6.25 µg/mL | MIC (Cutibacterium acnes [19]): 25 µg/mL (≈ 81.6 µM) | MIC (Streptococcus mutans [20]): 50 µg/mL (≈ 163 µM) | Ratio (Bacillus subtilis [21]): 4 | Ratio (Streptococcus mutans [22]): 64 | MIC (Bacillus subtilis [23]): 50 µg/mL (≈ 163 µM) | MIC (Streptococcus mutans [24]): 12.5 µg/mL | MIC (Bacillus subtilis [25]): 12.5 µg/mL | Ratio (Bacillus subtilis [26]): 1 | MIC (Staphylococcus aureus [27]): 400 µg/mL (≈ 1310 µM)

COc1ccc(O)c(C(C)(C)C)c1.COc1ccc(O)cc1C(C)(C)C [BUTYLATED HYDROXYANISOLE]
MIC [28]: 100 µg/mL | MIC (Streptococcus mutans [29]): 12.5 µg/mL | MIC (Staphylococcus aureus [30]): 200 µg/mL | MIC [16]: 200 µg/mL | MIC (Cutibacterium acnes [19]): 50 µg/mL | MIC (Bacillus subtilis [31]): 50 µg/mL | MIC (Streptococcus mutans [20]): 100 µg/mL | MIC (Bacillus subtilis [23]): 100 µg/mL | Ratio (Streptococcus mutans [32]): 18 | MIC (Cutibacterium acnes [33]): 6.25 µg/mL | MIC (Staphylococcus aureus [27]): 200 µg/mL

CC(=O)O[C@@H](/C=C(\C)CCC=C(C)C)C/C(C)=C/CC/C(C)=C/CO
Activity (Staphylococcus aureus [1]): inactive | Activity (Bacillus subtilis [2]): inactive | Activity [3]: inactive | Activity (Cutibacterium acnes [4]): inactive | Activity (Streptococcus mutans [5]): inactive

Cc1cc(C(C)(C)C)c(O)c(C(C)(C)C)c1 [BUTYLATED HYDROXYTOLUENE]
MIC [28]: 12.5 µg/mL | MIC (Streptococcus mutans [29]): 1.57 µg/mL | MIC [16]: 25 µg/mL (≈ 113 µM) | MIC (Cutibacterium acnes [19]): 25 µg/mL (≈ 113 µM) | MIC (Bacillus subtilis [31]): 6.25 µg/mL | MIC (Streptococcus mutans [20]): 25 µg/mL (≈ 113 µM) | MIC (Bacillus subtilis [23]): 25 µg/mL (≈ 113 µM) | Ratio (Streptococcus mutans [32]): 16 | MIC (Cutibacterium acnes [33]): 6.25 µg/mL | MIC (Staphylococcus aureus [27]): > 800 µg/mL

CC(=O)OC/C=C(\C)CC/C=C(\C)C[C@H](/C=C(\C)CCC=C(C)C)OC(C)=O
Activity (Staphylococcus aureus [1]): inactive | Activity (Bacillus subtilis [2]): inactive | Activity [3]: inactive | Activity (Cutibacterium acnes [4]): inactive | Activity (Streptococcus mutans [5]): inactive

CC(C)=CCC/C(C)=C/CC/C(C)=C/CC/C(C)=C/CO
Activity (Staphylococcus aureus [1]): inactive | Activity (Bacillus subtilis [2]): inactive | Activity [3]: inactive | Activity (Cutibacterium acnes [4]): inactive | Activity (Streptococcus mutans [5]): inactive
